In ChEMBL document CHEMBL1275249, “Meropenem dosing in critically ill patients with sepsis receiving high-volume continuous venovenous hemofiltration” (Antimicrob Agents Chemother, 2010):
Values after ≈ are worked out from the molar mass of the structure shown.

Legend:
[1] = system: Homo sapiens; assay: Clearance not mediated by CVVHF in critically ill patient with sepsis at […], iv administered every 8 hrs by HPLC method; type: ADME, organism-based; parameters: route intravenous; settings: in vivo
[2] = organism: Homo sapiens; assay: Plasma protein binding in patient with acute kidney injury; type: ADME, organism-based
[3] = system: Burkholderia pseudomallei; assay: Antimicrobial activity against Burkholderia pseudomallei; type: functional
[4] = Cmax in critically ill patient with sepsis at […], iv administered every 8 hrs by HPLC method; type: ADME, organism-based; parameters: route intravenous; settings: human, in vivo
In short: (§1)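 Meropenem 1,000 mg as reconstituted IV bolus via central venous catheter every 8 h in septic ICU patients on CVVHF. Plasma sampled predose and at 15–480 min, plus 0–8 h urine. Levels measured by validated C18 HPLC-UV at 298 nm with ertapenem internal standard. Noncompartmental analysis used linear trapezoidal AUC0-8 and AUMC, and λz from 2–8 h log-linear regression.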

[5] = system: Homo sapiens; assay: Hemofiltration clearance in critically ill patient with sepsis receiving high-volume continuous venovenous hemofiltration at […], iv administered every 8 hrs by HPLC method; type: ADME, organism-based; parameters: route intravenous; settings: in vivo
In short: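 Same 1,000 mg q8h IV bolus regimen on CVVHF. Filter was changed if it was over 3 h old at the start of sampling. Pre- and postfilter blood and ultrafiltrate were collected at matched times over 0–480 min, and all ultrafiltrate was collected for the interval. Concentrations were measured by HPLC-UV. CVVHF clearance = ultrafiltrate amount/AUC0-8; […].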

[6] = system: Homo sapiens; assay: Ultrafiltration flow rate in critically ill patient with sepsis receiving high-volume continuous venovenous hemofiltration at […], iv administered every 8 hrs by HPLC method; type: ADME, organism-based; parameters: route intravenous; settings: in vivo
[7] = fT>MIC in patient with acute kidney injury infected with Burkholderia pseudomallei; type: functional
In short: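 Ten critically ill septic patients with AKI on high-volume CVVHF received meropenem 1,000 mg every 8 h as a central-venous bolus. Plasma was assayed by HPLC-UV at 298 nm with an ertapenem internal standard. Concentration-time data were compared with an MIC of 4 mg/liter.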

[8] = Renal clearance in critically ill patient with sepsis at […], iv administered every 8 hrs by HPLC method; type: ADME, organism-based, Kidney; parameters: route intravenous; settings: human, in vivo, read-out: CL_renal (converted); in short: as §1

## C[C@@H](O)[C@H]1C(=O)N2C(C(=O)O)=C(S[C@@H]3CN[C@H](C(=O)N(C)C)C3)[C@H](C)[C@H]12 [MEROPENEM]
[1]
  CL: 2.4 L/h
[2]
  Activity: 2%
[3]
  MIC90: 4 µg/mL (≈ 10.4 µM)
[4]
  Cmax: 56.6 µg/mL
[5]
  CL: 3.5 L/h
[6]
  Activity: 4.4 L/h
[7]
  fT>MIC: 40%
[8]
  CL renal at 8 h: 0.0833 mL/min
